Assay [1] has as its system 518A2. In words: Induction of apoptosis in human 518A2 cells assessed as blebbing of nuclear membrane at 30 uM after 24 hrs by acridine orange based fluorescence microscopy analysis. Format: functional, cell-based. The procedure, abridged:
(§1)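 They were treated with 30 µM compound, and the next day washed with PBS and stained with acridine orange. Living cells were inspected by fluorescence microscopy for chromatin condensation and nuclear membrane blebbing.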

The subject of assay [2] is 8505C. In words: Induction of apoptosis in human 8505C cells assessed as blebbing of nuclear membrane at 30 uM after 24 hrs by acridine orange based fluorescence microscopy analysis. The class given is functional, cell-based. The procedure, abridged:
as §1

Assay [3] concerns 8505C. In words: Induction of apoptosis in human 8505C cells assessed as condensation of chromatin at 30 uM after 24 hrs by acridine orange based fluorescence microscopy analysis. Format: functional, cell-based. The procedure, abridged:
as §1

A further assay relates to A2780. In words: Cytotoxicity against human A2780 cells after 96 hrs by SRB assay. The class given is functional, cell-based. A digest of the protocol:
(§2)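 Monolayer cultures kept in RPMI 1640 with 10% heat-inactivated FBS and penicillin/streptomycin at 37 °C, 5% CO2. Exponentially growing cells were seeded and treated 24 h later with serial dilutions (0–30 µM) for 96 h, with DMSO or DMF at most 0.5% final. Cells were fixed with 10% TCA at 4 °C and stained with 0.4% SRB for about 30 min. Plates were washed with 1% acetic acid and the dye dissolved in 10 mM Tris base. Absorbance was read at 570 nm and survival taken relative to untreated controls. IC50 was estimated from dose–response curves, averaged from at least 5 independent experiments.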
(In general: Sulforhodamine B stains cellular protein and so reports cell mass.)

Another assay relates to DLD-1. In words: Cytotoxicity against human DLD1 cells after 96 hrs by SRB assay. The class given is functional, cell-based. The procedure, abridged: as §2
In assay [4] the test system is 8505C. Briefly: Induction of apoptosis in human 8505C cells after 24 to 48 hrs by DNA laddering assay. The class given is functional, cell-based. A digest of the protocol:
(§3)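 About 1×10^6 cells were grown in 25 cm2 flasks to 80% and exposed to compound-loaded medium for 24–48 h, with blank medium as control. Cells were collected from the supernatant (300 g, 4 °C), washed in PBS and lysed. Lysates were digested with RNase for 2 h at 37 °C, then with proteinase K for 12 h at 50 °C. DNA was run on agarose gel electrophoresis ([…], 2 h).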

The subject of assay [5] is 518A2. Briefly: Induction of apoptosis in human 518A2 cells after 24 to 48 hrs by DNA laddering assay. The class given is functional, cell-based. The procedure, abridged: as §3
Assay [6] is described as follows: Cytotoxicity against human A253 cells after 96 hrs by SRB assay. Format: functional, cell-based. A digest of the protocol: as §2
A short description of assay [7]: Cytotoxicity against human 518A2 cells after 96 hrs by SRB assay. The class given is functional, cell-based. The procedure, abridged:
as §2

Assay [8] is described as follows: Cytotoxicity against human WW030272 cells after 96 hrs by SRB assay. The class given is cell-based. The procedure, abridged: as §2
A further assay relates to NIH3T3. Briefly: Cytotoxicity against mouse NIH/3T3 cells after 96 hrs by SRB assay. Format: cell-based. The procedure, abridged: as §2
The next assay deals with MCF7. In words: Cytotoxicity against human MCF7 cells after 96 hrs by SRB assay. The class given is functional, cell-based. The procedure, abridged:
as §2

Assay [9] relates to 8505C. In words: Cytotoxicity against human 8505C cells after 96 hrs by SRB assay. Format: functional, cell-based. A digest of the protocol: as §2
The subject of assay [10] is 8505C. In words: Induction of apoptosis in human 8505C cells assessed as induction of cell death after 24 to 48 hrs by AO/PI exclusion dye assay. The class given is functional, cell-based. The procedure, abridged:
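About 1×10^6 cells were grown in 25 cm2 flasks to 80% and given compound-loaded medium for 24–48 h, with blank medium as control. Cells were recovered from the supernatant (300 g, 4 °C), washed and resuspended in PBS. They were mixed 1:1 with AO/PI solution and viewed by fluorescence microscopy: green cells were scored as apoptotic, red as necrotic.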

For assay [11], the system named is 518A2. Briefly: Induction of apoptosis in human 518A2 cells assessed as condensation of chromatin at 30 uM after 24 hrs by acridine orange based fluorescence microscopy analysis. Format: functional, cell-based. The procedure, abridged: as §1
For a further assay, the system named is A549. In words: Cytotoxicity against human A549 cells after 96 hrs by SRB assay. The class given is functional, cell-based. The procedure, abridged:
as §2

The subject of assay [12] is 8505C. Briefly: Induction of apoptosis in human 8505C cells migration of phosphatidylserine from inner to outer cell membrane at 3.5 uM after 6 hrs by Annexin V-FITC/PI based FACS analysis. The class given is functional. For orientation: In flow cytometry, cells or beads pass a laser one at a time.
Assay [13] relates to 8505C. Briefly: Induction of apoptosis in human 8505C cells assessed as migration of phosphatidylserine from inner to outer cell membrane at 30 uM after 6 hrs by Annexin V-FITC/PI based FACS analysis. Format: functional.

Activity calls are given as the source filed them. The calls are words filed in the database; no cut-off is given here.

Turning to `COC(=O)[C@]12CC[C@@H](C)[C@@](C)(O)[C@H]1C1=CC[C@@H]3[C@@]4(C)C[C@@H](O)[C@H](O)C(C)(C)[C@@H]4CC[C@@]3(C)[C@]1(C)CC2` [TORMENTIC ACID METHYL ESTER], the result with 518A2 [1], in the assay with 8505C [2], in the assay with 8505C [3], in the assay with 8505C [4], in the assay on 518A2 [5] and with 8505C [10] was Active. The result in the assay on 518A2 [11] was Active. In addition, the IC50 was 23.9 µmol in the assay with A2780; 37.4 µmol in the assay with DLD-1; 17 µmol in [6]; 31.3 µmol in assay [7]; 47.5 µmol in assay [8]; 15.6 µmol with NIH3T3. The IC50 was 31.3 µmol with MCF7 and 42 µmol with 8505C [9].
As to `COC(=O)[C@]12CC[C@@H](C)[C@@](C)(O)[C@H]1C1=CC[C@@H]3[C@@]4(C)C[C@@H](OC(=O)CCl)[C@H](OC(=O)CCl)C(C)(C)[C@@H]4CC[C@@]3(C)[C@]1(C)CC2`, the IC50 with A2780 came out at 0.8 µmol; with DLD-1 it was 2.2 µmol; with A549, 1.2 µmol; in [6] it was 1.6 µmol; in assay [7] it was 1.1 µmol; in assay [8], 3.4 µmol. The IC50 worked out at 1.1 µmol in the assay with NIH3T3, 1.5 µmol in the assay with MCF7 and 1.6 µmol with 8505C [9]. Further, the result with 8505C [4], in the assay on 8505C [12], in the assay with 518A2 [5] and in the assay on 8505C [10] was Active.
Regarding `C[C@@H]1CC[C@]2(C(=O)O)CC[C@]3(C)C(=CC[C@@H]4[C@@]5(C)C[C@@H](O)[C@H](O)C(C)(C)[C@@H]5CC[C@]43C)[C@@H]2[C@]1(C)O` [TOMENTIC ACID], the IC50 is more than 30 µmol in the assay on A2780; 31 µmol with DLD-1; 31 µmol in the assay with A549; more than 30 µmol in assay [6]; more than 30 µmol in [7]; 47.7 µmol in [8]. For the same molecule, the figures for the IC50 in the assay with NIH3T3, with MCF7 and in the assay with 8505C [9] were more than 30 µmol, 32.3 µmol and 23.4 µmol, respectively. Further, the outcome with 8505C [4], in the assay on 518A2 [5], in the assay with 8505C [13] and with 8505C [10] was Active.

The record behind these values is ChEMBL document CHEMBL2086359, “Tormentic acid derivatives: synthesis and apoptotic activity” (Eur J Med Chem, 2012).
